One block for each molecule: values may come before it. Where a SMILES comes first, the peptide text is derived from it. [ ]: non-standard residue; d: D form. The star is where a group is joined. X1 = COC1=CC(=O)N(C(=O)[C@@H](O*)C(C)C)[C@H]1Cc1ccccc1; NMe2Val = CC(C)[C@@H](C(=O)*)N(C)C; NMeV = CN[C@H](C(=O)O)C(C)C
Legend:
[1] = Inhibition of goat brain tubulin polymerization incubated for 20 mins prior to GTP addition measured for 30 mins by 90 degree light scattering-based fluorescence spectrophotometric method; design: species or system Capra hircus
Outline: (§1)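 Goat brain tubulin (10 μM) was preincubated with compound (5 μM; or 1, 5, 7, 10 μM) in 1 M monosodium glutamate, 3 mM MgCl2, 1 mM EGTA, 25 mM Pipes pH 6.8 on ice for 20 min. GTP (1 mM) was then added and assembly followed by 90° light scattering at 400 nm for 30 min at 37 °C. Experiment run twice.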

HeLa [2] = test: Cytotoxicity against human HeLa cells after 24 to 48 hrs by trypan blue assay; assay type: functional, cell-based
Outline: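 Cells were seeded at 1 × 10^5 cells/mL, grown 24 h at 37 °C in 5% CO2, then given vehicle (0.1% DMSO) or 1–80 nM for a further 24 or 48 h. Attached plus floating cells were counted after trypan blue staining. Percent inhibition was plotted against concentration to give IC50. Average of three independent experiments.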

HeLa [3] = test: Inhibition of mitosis in human HeLa cells assessed as mitotic index at 200 nM after 48 hrs by Hoechst 33258 DNA staining assay (reference value: 4 +/- 0.2 %); assay type: functional; design: scale not given: the % may be the effect or the level left
Outline: (§2)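 HeLa cells were treated for 24 or 48 h with compound or vehicle (0.1% DMSO). DNA was stained with Hoechst 33258 and mitotic cells were counted to give the mitotic index.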

HeLa [4] = test: Inhibition of mitosis in human HeLa cells assessed as mitotic index at 100 nM after 24 hrs by Hoechst 33258 DNA staining assay (reference value: 4 +/- 0.3 %); assay type: functional; design: scale not given: the % may be the effect or the level left; outline: as §2
HeLa [5] = test: Inhibition of mitosis in human HeLa cells after 24 hrs by Hoechst 33258 DNA staining assay; assay type: functional, cell-based; outline: as §2
HeLa [6] = test: Inhibition of mitosis in human HeLa cells assessed as mitotic index at 300 nM after 24 hrs by Hoechst 33258 DNA staining assay (reference value: 4 +/- 0.3 %); assay type: functional; design: scale not given: the % may be the effect or the level left; outline: as §2
HeLa [7] = test: Induction of apoptosis in human HeLa cells assessed as apoptotic cells at 700 nM after 10 hrs by annexin V-FITC/propidium iodide staining-based FACS analysis; assay type: functional
Outline: (§3)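 HeLa cells were exposed for 10 or 24 h, then stained with annexin V and propidium iodide using an apoptosis kit. Apoptotic cells were quantified by FACS. Compounds were dissolved in DMSO.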

HeLa [8] = test: Inhibition of mitosis in human HeLa cells assessed as mitotic index at 300 nM after 48 hrs by Hoechst 33258 DNA staining assay (reference value: 4 +/- 0.2 %); assay type: functional; design: scale not given: the % may be the effect or the level left; outline: as §2
HeLa [9] = test: Inhibition of mitosis in human HeLa cells assessed as mitotic index at 100 nM after 48 hrs by Hoechst 33258 DNA staining assay (reference value: 4 +/- 0.2 %); assay type: functional; design: scale not given: the % may be the effect or the level left; outline: as §2
HeLa [10] = test: Induction of apoptosis in human HeLa cells assessed as apoptotic cells at 700 nM after 24 hrs by annexin V-FITC/propidium iodide staining-based FACS analysis; assay type: functional; outline: as §3
HeLa [11] = test: Inhibition of mitosis in human HeLa cells assessed as mitotic index at 200 nM after 24 hrs by Hoechst 33258 DNA staining assay (reference value: 4 +/- 0.3 %); assay type: functional; design: scale not given: the % may be the effect or the level left; outline: as §2
Capra hircus [12] = organism: Capra hircus; test: Inhibition of goat brain tubulin polymerization at 5 uM incubated for 20 mins prior to GTP addition measured for 30 mins by 90 degree light scattering-based fluorescence spectrophotometric method; outline: as §1
HeLa [13] = test: Antiproliferative activity against human HeLa cells assessed as median dose after 24 hrs; assay type: functional
Outline: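 HeLa cells treated for 24 h with each agent alone and in combinations. The median dose (Dm) was taken from the median dose plot, and combination index was computed as CI = (D)1/(Dx)1 + (D)2/(Dx)2.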

Capra hircus [14] = organism: Capra hircus; settings: 3 uM
SK-N-SH [15] = test: Cytotoxicity against human SK-N-SH cells assessed as cell death at 50 uM after 72 hrs by MTT assay; assay type: functional
SK-N-SH [16] = test: Cytotoxicity against human SK-N-SH cells assessed as cell death at 80 uM after 72 hrs by MTT assay; assay type: functional

Structure (SMILES): CC[C@H](C)[C@@H]([C@@H](CC(=O)N1CCC[C@H]1[C@H](OC)[C@@H](C)C(=O)N[C@@H](Cc1ccccc1)c1nccs1)OC)N(C)C(=O)[C@@H](NC(=O)[C@H](C(C)C)N(C)C)C(C)C [DOLASTATIN-10]
- IC50 [1]: 1200 nM

Structure (SMILES): CO[C@@H](/C(C)=C/C=C/C(C)=C/c1coc(C)n1)[C@@H](C)[C@@H]1C[C@H](O)[C@@]2(C)O[C@@H]2/C=C/[C@@H](C)[C@H]2C[C@H](CC(=O)O2)C[C@@H]2O[C@H]2C(=O)O1 [RHIZOXIN]
- IC50 [1]: 6800 nM

Structure (SMILES): CC[C@H](C)[C@@H]([C@H](O)CC(=O)NC[C@H]1O[C@H](C(=O)NCc2ccccc2)[C@@H](OC)[C@@H]1OC)N(C)C(=O)[C@@H](NC(=O)[C@@H](NC)C(C)C)C(C)C
- IC50 (HeLa [2]): 12 nM

Structure (SMILES): COC(=O)Nc1nc2cc(C(=O)c3cccs3)ccc2[nH]1 [NOCODAZOLE]
- Activity (HeLa [3]): 13%
- Activity (HeLa [4]): 22%
- inhibition (HeLa [5]): Dose-dependent effect
- Activity (HeLa [6]): 36%
- Activity (HeLa [7]): 14.7%
- Activity (HeLa [8]): 11%
- IC50 (HeLa [2]): 178 nM
- Activity (HeLa [9]): 14%
- Activity (HeLa [10]): 50.5%
- Activity (HeLa [11]): 28%

Structure (SMILES): CC[C@H](C)[C@@H](/C=C/C(=O)NC[C@H]1O[C@@H](C(=O)N[C@@H](Cc2ccccc2)C2=NCCS2)[C@@H](OC)[C@@H]1OC)N(C)C(=O)[C@@H](NC(=O)[C@@H](NC)C(C)C)C(C)C
- inhibition (Capra hircus [12]): 19%
- IC50 (HeLa [2]): 8.7 nM

Structure (SMILES): CC[C@H](C)[C@@H]([C@H](CC(=O)NC[C@H]1O[C@H](C(=O)N[C@@H](Cc2ccccc2)c2nccs2)[C@@H](OC)[C@@H]1OC)OC)N(C)C(=O)[C@@H](NC(=O)[C@@H](NC)C(C)C)C(C)C
- inhibition (Capra hircus [12]): 10%
- IC50 (HeLa [2]): 9.9 nM

Structure (SMILES): COC1=CC(=O)N(C(=O)[C@@H](OC(=O)[C@@H]2CCCN2C(=O)[C@@H]2CCCN2C(=O)[C@H](C(C)C)N(C)C(=O)[C@@H](NC(=O)[C@H](C(C)C)N(C)C)C(C)C)C(C)C)[C@H]1Cc1ccccc1 [DOLASTATIN 15] (NMe2Val-V[NMeV]PP-X1)
- IC50 [1]: 23000 nM

Structure (SMILES): CC[C@H](C)[C@@H](/C=C/C(=O)NC[C@H]1O[C@@H](C(=O)N[C@@H](Cc2ccccc2)C2=NCCS2)[C@@H](OC)[C@@H]1OC)N(C)C(=O)[C@@H](NC(=O)[C@H](C(C)C)N(C)C)C(C)C
- inhibition (Capra hircus [12]): 21%
- IC50 (HeLa [2]): 8.8 nM

Structure (SMILES): CC[C@H](C)[C@@H]([C@H](O)CC(=O)NC[C@H]1O[C@@H](C(=O)NCc2ccccc2)[C@@H](OC)[C@@H]1OC)N(C)C(=O)[C@@H](NC(=O)[C@@H](NC)C(C)C)C(C)C
- IC50 (HeLa [2]): 16 nM

Structure (SMILES): CC[C@H](C)[C@@H]([C@H](CC(=O)NC[C@H]1O[C@H](C(=O)N[C@@H](Cc2ccccc2)c2nccs2)[C@@H](OC)[C@@H]1OC)OC)N(C)C(=O)[C@@H](NC(=O)[C@H](C(C)C)N(C)C)C(C)C
- IC50 (HeLa [2]): 16 nM

Structure (SMILES): CC[C@H](C)[C@@H]([C@@H](CC(=O)NC[C@H]1O[C@@H](C(=O)NCCc2ccccc2)[C@@H](OC)[C@@H]1OC)OC)N(C)C(=O)[C@@H](NC(=O)[C@@H](NC)C(C)C)C(C)C
- IC50 (HeLa [2]): 15 nM

- IC50 [1]: 1500 nM
- inhibition (Capra hircus [14]): 50%
Structure (SMILES): CC[C@]1(O)C[C@@H]2CN(CCc3c([nH]c4ccccc34)[C@@](C(=O)OC)(c3cc4c(cc3OC)N(C)[C@H]3[C@@](O)(C(=O)OC)[C@H](OC(C)=O)[C@]5(CC)C=CCN6CC[C@]43[C@@H]65)C2)C1 [VINBLASTINE]
- Activity (HeLa [13]): 2.3 nM

Structure (SMILES): CC[C@]12C=CCN3CC[C@@]4(c5cc([C@@]6(C(=O)OC)C[C@@H]7C[C@@H](C(C)(F)F)CN(Cc8c6[nH]c6ccccc86)C7)c(OC)cc5N(C)[C@H]4[C@@](O)(C(=O)OC)[C@@H]1OC(C)=O)[C@@H]32 [VINFLUNINE]
- Activity (SK-N-SH [15]): 50%
- Activity (SK-N-SH [16]): 70%

Structure (SMILES): COc1cc2c(c(OC)c1OC)-c1ccc(OC)c(=O)cc1[C@@H](NC(C)=O)CC2 [COLCHICINE]
- Activity (HeLa [13]): 17.8 nM
